Shown are actives, neighbours in structure and some others; about 4.3% of the full set was active somewhere.
TAAR1 antag: human TAAR1 antagonism; Q96RJ0; CHO RD-HGA16 TAAR1, Fluo-8 calcium fluorescence, antagonist; inhibition, % at 3 µM; actives 1.5% (n = 360,000); AID 624466;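 active = inhibition above a per-plate cutoff, the mean inhibition of test compounds on that plate plus 3 SD, cut at about 49% in these data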;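 also: 0% = DMSO plus EC80 beta-PEA response and 100% = DMSO alone without agonist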
Target sequence (Q96RJ0 whole entry, looked up): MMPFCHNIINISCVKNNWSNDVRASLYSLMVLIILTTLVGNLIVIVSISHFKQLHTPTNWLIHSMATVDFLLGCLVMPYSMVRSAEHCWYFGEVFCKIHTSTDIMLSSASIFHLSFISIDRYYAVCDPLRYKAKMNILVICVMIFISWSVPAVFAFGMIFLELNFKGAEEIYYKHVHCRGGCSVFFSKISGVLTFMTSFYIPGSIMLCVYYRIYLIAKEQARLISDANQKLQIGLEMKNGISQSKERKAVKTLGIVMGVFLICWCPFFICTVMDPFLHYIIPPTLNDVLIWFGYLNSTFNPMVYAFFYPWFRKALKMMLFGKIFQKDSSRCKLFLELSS
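Test system: CHO RD-HGA16 cells bearing hTAAR1 | Reagent: β-PEA, EC80 | Compound dosing: 3 µM, single point | Schedule: Dye loading 75 min at 37 °C, then 30 min room temperature | Signal: Calcium fluorescence with Fluo-8 | Evaluation: Percent inhibition of PEA-evoked calcium signal, max/basal emission ratio | Control set: DMSO-only wells and EC80 β-PEA-stimulated wells | Repeats: Singlicate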
OX1R antag-1: antagonists of human orexin 1 receptor | actives 0.43% (n = 330,000) | CHO/OX1R cells, Fluo-8 calcium fluorescence, orexin A | inhibition, % at 5 µM | O43613;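 active = inhibition above its plate's threshold, mean inhibition of all tested compounds on the plate plus 3 SD, cut at about 37% in these data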;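 also: 0% = orexin A challenge wells and 100% = SB-334867-A antagonist wells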
GalR3 antagonist: human GalR3 antagonism | O60755 | inhibition, % at 3 µM | HEK293 GalR3-CNG cAMP membrane potential fluorescence; galR3 body fused to GalR1 C-terminus | actives 0.44% (n = 360,000);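 active = inhibition above the screen-wide average plus 3 SD, cut at about 13% in these data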;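 also: forskolin and galanin both at EC90 stimulate the cells; cAMP rise reported by CNG channel membrane potential dye signal; 0% = forskolin plus galanin with DMSO and 100% = forskolin alone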
CHO parental Ca: counter-screen for OX1R antagonists: effect in parental CHO cells | inhibition, % at 5.6 µM | AID 463079 | parental CHO-K1, ATP-induced calcium, Fluo-8 fluorescence | actives 0.63% (n = 330,000);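 active = inhibition above that plate's mean sample inhibition plus 3 SD, cut at about 26% in these data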;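 also: 0% = ATP-challenged DMSO wells and 100% = DMSO wells without ATP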
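Assay system: untransfected parental CHO cell line. Also added: ATP agonist challenge. Dosing: one dose, 5.6 µM nominal. Measured by: Fluo-8 fluorescence. Read-out: % inhibition. Benchmarks: ATP wells versus no-ATP DMSO wells. Repeats: no replicates.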
OX1R antag-2: blocks the human orexin 1 receptor; O43613; OX1R-expressing cells, FRET antagonist read-out; inhibition, % at 6.6 µM; actives 1.8% (n = 330,000); AID 485270; in the data active = inhibition mostly above about 38%, no sharp cut-off; inactive = mostly below about 40%;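 also: 0% = agonist challenge alone and 100% = reference antagonist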
TAAR1 agonist: human TAAR1 agonism; activation, % at 3 µM; AID 624467; actives 0.99% (n = 360,000); CHO RD-HGA16 TAAR1, Fluo-8 calcium fluorescence; vehicle wells 0%, saturating PEA agonist 100%;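 active = activation above the mean activation of all test compounds in the run plus 3 SD, cut at about 38% in these data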
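Assay system: CHO-derived RD-HGA16 cells with stable Gα16 and human TAAR1; timing: 17-24 h seeding, 75 min 37 °C dye, 30 min RT; read-out: % activation from peak over basal fluorescence ratio, DMSO-to-PEA scaled; measured by: kinetic Fluo-8 calcium fluorescence; benchmarks: low control DMSO, high control PEA (EC100); doses: 3 µM single concentration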
* hit, by the source's call; / = no result shown.

SMILES	TAAR1 antag	OX1R antag-1	GalR3 antagonist	CHO parental Ca	OX1R antag-2	TAAR1 agonist
COc1ccc(CCNc2ncnc3[nH]ncc23)cc1OC	7	-8	-2	14	33	8
COc1cc(/C=N/NC(=O)c2ccc3c(c2)OCCO3)c(Br)c(Br)c1O	13	4	-1	-15	65*	28
COc1ccc(S(=O)(=O)N2CCN(c3c(C)cccc3C)CC2)cc1OC	24	-34	2	45*	14	-1
CCN(c1ccccc1)S(=O)(=O)c1c[nH]c2ccc([N+](=O)[O-])cc12	18	-16	-8	-17	2	5
Cc1cc(=O)oc2c3c(cc(OCC(=O)NCC(=O)O)c12)OC(C)(C)CC3	0	-9	-1	-5	6	4
COCCCn1c(C(=O)N2CC(C)OC(C)C2)cc2c(=O)n3ccccc3nc21 (stereo not drawn)	-21	7	2	-3	25	4
COc1cc(C(=O)NNC(=O)C2CC2)cc(OC)c1OC	-6	-10	-7	-2	-1	5
COc1ccccc1C(=O)Nc1nc2cc3c(cc2s1)OCO3	-24	-11	-5	-8	23	0
CCCCC(=O)Nc1cc([N+](=O)[O-])ccc1Cl	-15	2	-1	-2	15	2
Nc1ccc(O)c([N+](=O)[O-])c1	-4	-10	-1	5	49*	0
COC(=O)C1=C(C)N(C)C(=NCC2CC2)NC1c1cccc(Cl)c1 (stereo not drawn)	-4	/	-6	/	/	0
CN(C)C(CNC(=O)CSc1nc2sc3c(c2c(=O)n1C)CCCC3)c1ccccc1 (stereo not drawn)	-5	-9	-5	-21	12	4
CCOc1ccc(S(=O)(=O)Nc2ccc(C(=O)N3CC(C)OC(C)C3)cc2)cc1 (stereo not drawn)	26	12	-2	1	7	57*
O=C(O)c1cccc2c1C(=O)c1ccc(N3CCCCC3)cc1S2(=O)=O	20	-2	-1	3	11	4
CC(C)CNC(=O)C(=O)NCC1OCCN1S(=O)(=O)c1cccs1 (stereo not drawn)	-13	-13	-3	-3	8	1
COc1cc2nc(CN(C)Cc3nc4ccccc4c(=O)[nH]3)[nH]c(=O)c2cc1OC	-17	-3	3	-11	11	7
Cc1cc(OCCn2cncn2)ccc1[N+](=O)[O-]	-6	-9	-6	-8	9	3
Cc1ccc(C(=O)Nc2cccc(C(O)c3ccccc3)c2)cc1 (stereo not drawn)	-30	-32	-5	-17	11	-1
Cc1cc(C(=O)CSc2nc(N)cc(N)n2)c(C)n1CCc1ccc(F)cc1	17	-3	-1	-4	28	39*
CCCCn1c(N)c(Sc2ccccc2[N+](=O)[O-])c(=O)[nH]c1=O	-4	-23	-7	-5	55*	7
O=[N+]([O-])c1ccc(Oc2ccc(S(=O)(=O)Nc3ccccc3)cc2)cc1	/	50*	/	20	26	/
Cc1cc(C(=O)COC(=O)c2ccc(NC(=O)CC#N)cc2)c(C)n1C1CC1	-2	/	-4	/	/	4
Cc1nc2ccccn2c1C(=O)N/N=C/c1ccc([N+](=O)[O-])o1	4	-12	-8	7	65*	2
N#Cc1ccccc1S(=O)(=O)N1CCN(c2nc(-c3cccnc3)nc3ccccc23)CC1	51*	/	-4	/	/	17
CC(=O)Oc1ccccc1C(=O)C=Cc1cccc([N+](=O)[O-])c1	7	/	28*	/	/	1
COCCN(CCOC)S(=O)(=O)c1ccc(C(=O)NCCCN2CCOCC2)cc1	-9	42	-2	56*	13	-4
Cc1cc(C)c(S(=O)(=O)Nc2cc(C)on2)c(C)c1	-19	-1	-1	0	16	0
O=C1/C(=C\c2ccc(O)cc2)SC(=S)N1c1cccnc1	34	23	-4	58*	12	30

Screening results (PubChem BioAssay)
